Data as given in ChEMBL document CHEMBL1157725 (Bioorg Med Chem, 2010).
Calls of active or inactive are those of the source. No cut-off for these calls is given here.

What was measured:
[1] = test system: MCF7; assay: Antiproliferative activity against human MCF7 cells after 24 hrs by SRB assay; type: functional, cell-based; conditions: MCF7, 24 h
Summary of the method: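 MCF-7 cells are grown for 24 h with or without drug, then for a further 48 h. Total cell protein is measured by sulforhodamine B staining, and the IC₅₀ is derived from it.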

[2] = Inhibition of tubulin in rat A10 cells assessed as induction of cellular microtubule disassembly after 18 hrs by indirect immunofluorescence technique; type: cell-based; conditions: A10, 18 h
Summary of the method: (§1)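 A-10 cells plated on glass coverslips and treated with compound at varying concentrations for 18 h. After fixation, microtubules immunostained with a β-tubulin antibody (indirect immunofluorescence) and nuclei stained with DAPI. Read by fluorescence microscopy. Percentage of cellular microtubule loss estimated visually across the concentration range.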

[3] = Inhibition of tubulin polymerization by turbidimetry
Summary of the method: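 Tubulin at 10 µM (1.0 mg/mL). Polymerization followed turbidimetrically at 350 nm in temperature-controlled spectrophotometers.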

[4] = Displacement of [3H]colchicine from tubulin at 50 uM by turbidimetry; conditions: in the assay text read “by DEAE-cellulose filter method” for “by turbidimetry”
Summary of the method: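 Binding of [³H]colchicine to tubulin (1.0 µM, 0.1 mg/mL) is measured by the DEAE-cellulose filter method. The radioligand is at 5.0 µM and test agents at 5 or 50 µM. Each is run in triplicate.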

[5] = test system: A10; assay: Inhibition of tubulin in rat A10 cells assessed as disappearance of microtubule network at 20 uM after 18 hrs by fluorescence microscopy; type: cell-based; summary of the method: as §1
[6] = Displacement of [3H]colchicine from tubulin at 5 uM by DEAE-cellulose filter method

Structure (SMILES) | IC50 [1] [nM] | EC50 [2] [nM] | IC50 [3] [nM] | inhibition [4] [%] | Activity [5] | inhibition [6] [%]
COc1ccc(/C=C\c2cc(OC)c(OC)c(OC)c2)cc1O [COMBRETASTATIN A4] | 32 | < 25 |  |  |  | 
COc1ccc(/C=C/C(=O)c2cc(OC)c(OC)c(OC)c2)cc1O | 110 | 980 | 2600 | 101 | Active | 88
COc1ccc(C(=O)/C=C/c2cc(OC)c(OC)c(OC)c2)cc1O | > 2500 | 18000 | > 40000 |  |  | 
